pIC50: −log10 of the molar value.
What was measured:
A431 (Homo sapiens) = experiment: Inhibition of EGF-dependent tyrosine phosphorylation in A431 cells.
[1] = molecular target: Proto-oncogene tyrosine-protein kinase Src (Homo sapiens, UniProt P12931); experiment: In vitro inhibition of the c-src tyrosine kinase activity in A431 membranes using angiotensin II as phosphate acceptor as substrate; format: cell membranes
[2] = molecular target: v-abl tyrosine kinase (Abelson murine leukemia virus) (UniProt P00521); experiment: In vitro inhibition of the v-abl tyrosine kinase activity using purified v-abl kinase
[3] = molecular target: Epidermal growth factor receptor (Homo sapiens, UniProt P00533); experiment: In vitro inhibition of the Epidermal growth factor receptor activity in A431 membranes
Balb/MK = experiment: Tested for antiproliferative activity using mouse epidermal keratinocytes cell line (BALB/MK); format: functional, cell-based
In short: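 BALB/MK mouse epidermal keratinocytes, which depend on EGF to proliferate. Compounds were kept as 10 mM DMSO stocks and freshly diluted. They were added 24 h after plating, at a final DMSO concentration of 0.5%. Growth was read by methylene blue staining after 3–5 days, and IC50 was determined.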

[4] = In vitro inhibition of the Protein kinase C tyrosine kinase activity in A431 membranes; format: cell membranes
Mus musculus = experiment: Inhibition of EGF-dependent tyrosine phosphorylation in xenografts of the BT-20 tumor in nude mice.; format: functional, organism-based

Chain of Proto-oncogene tyrosine-protein kinase Src (P12931 2-536 limits assumed): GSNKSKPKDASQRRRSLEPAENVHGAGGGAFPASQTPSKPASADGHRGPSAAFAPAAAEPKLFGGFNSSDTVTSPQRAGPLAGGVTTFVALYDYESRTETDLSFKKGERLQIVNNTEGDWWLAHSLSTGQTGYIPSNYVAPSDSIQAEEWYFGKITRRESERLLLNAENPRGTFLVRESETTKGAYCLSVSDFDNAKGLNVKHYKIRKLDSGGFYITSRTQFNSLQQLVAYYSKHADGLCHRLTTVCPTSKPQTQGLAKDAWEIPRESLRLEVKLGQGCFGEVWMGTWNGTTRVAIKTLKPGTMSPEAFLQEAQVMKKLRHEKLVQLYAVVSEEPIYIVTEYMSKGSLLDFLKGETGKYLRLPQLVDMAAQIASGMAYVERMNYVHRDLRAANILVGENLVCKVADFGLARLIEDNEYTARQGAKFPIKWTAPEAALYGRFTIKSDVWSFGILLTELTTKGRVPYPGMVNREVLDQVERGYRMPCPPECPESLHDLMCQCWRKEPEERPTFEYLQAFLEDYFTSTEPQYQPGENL
Chain of Epidermal growth factor receptor (P00533 whole entry): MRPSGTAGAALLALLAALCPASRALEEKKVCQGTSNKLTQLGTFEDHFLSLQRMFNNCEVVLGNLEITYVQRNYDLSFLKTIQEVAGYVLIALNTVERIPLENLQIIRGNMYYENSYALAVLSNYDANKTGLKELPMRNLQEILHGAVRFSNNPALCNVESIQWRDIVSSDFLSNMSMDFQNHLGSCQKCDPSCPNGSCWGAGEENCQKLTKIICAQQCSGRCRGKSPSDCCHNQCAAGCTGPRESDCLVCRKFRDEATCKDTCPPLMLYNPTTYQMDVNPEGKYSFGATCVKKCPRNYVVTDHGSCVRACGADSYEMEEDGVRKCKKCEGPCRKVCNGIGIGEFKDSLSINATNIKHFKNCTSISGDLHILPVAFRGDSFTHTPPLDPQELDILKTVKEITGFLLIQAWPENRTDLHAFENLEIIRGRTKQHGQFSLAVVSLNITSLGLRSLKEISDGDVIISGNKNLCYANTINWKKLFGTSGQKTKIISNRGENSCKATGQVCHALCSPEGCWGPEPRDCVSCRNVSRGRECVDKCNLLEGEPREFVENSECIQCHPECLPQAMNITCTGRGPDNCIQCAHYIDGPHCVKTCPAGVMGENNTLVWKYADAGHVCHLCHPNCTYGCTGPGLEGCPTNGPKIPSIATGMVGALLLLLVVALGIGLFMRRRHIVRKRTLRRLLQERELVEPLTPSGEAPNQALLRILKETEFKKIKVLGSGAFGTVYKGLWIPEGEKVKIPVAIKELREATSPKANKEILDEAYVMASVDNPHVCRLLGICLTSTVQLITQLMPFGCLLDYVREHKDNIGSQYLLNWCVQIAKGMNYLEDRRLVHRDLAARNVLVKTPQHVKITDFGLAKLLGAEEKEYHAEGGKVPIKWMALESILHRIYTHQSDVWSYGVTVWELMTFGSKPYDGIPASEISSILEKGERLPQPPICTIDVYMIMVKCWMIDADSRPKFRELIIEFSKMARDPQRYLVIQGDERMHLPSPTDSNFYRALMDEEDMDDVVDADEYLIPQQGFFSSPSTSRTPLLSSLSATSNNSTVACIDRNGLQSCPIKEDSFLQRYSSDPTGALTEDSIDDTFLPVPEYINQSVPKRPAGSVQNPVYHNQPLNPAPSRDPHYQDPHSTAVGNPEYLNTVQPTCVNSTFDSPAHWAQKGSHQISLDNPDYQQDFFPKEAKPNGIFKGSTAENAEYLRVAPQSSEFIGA
Chain of v-abl tyrosine kinase (Abelson murine leukemia virus) (P00521 whole entry, looked up): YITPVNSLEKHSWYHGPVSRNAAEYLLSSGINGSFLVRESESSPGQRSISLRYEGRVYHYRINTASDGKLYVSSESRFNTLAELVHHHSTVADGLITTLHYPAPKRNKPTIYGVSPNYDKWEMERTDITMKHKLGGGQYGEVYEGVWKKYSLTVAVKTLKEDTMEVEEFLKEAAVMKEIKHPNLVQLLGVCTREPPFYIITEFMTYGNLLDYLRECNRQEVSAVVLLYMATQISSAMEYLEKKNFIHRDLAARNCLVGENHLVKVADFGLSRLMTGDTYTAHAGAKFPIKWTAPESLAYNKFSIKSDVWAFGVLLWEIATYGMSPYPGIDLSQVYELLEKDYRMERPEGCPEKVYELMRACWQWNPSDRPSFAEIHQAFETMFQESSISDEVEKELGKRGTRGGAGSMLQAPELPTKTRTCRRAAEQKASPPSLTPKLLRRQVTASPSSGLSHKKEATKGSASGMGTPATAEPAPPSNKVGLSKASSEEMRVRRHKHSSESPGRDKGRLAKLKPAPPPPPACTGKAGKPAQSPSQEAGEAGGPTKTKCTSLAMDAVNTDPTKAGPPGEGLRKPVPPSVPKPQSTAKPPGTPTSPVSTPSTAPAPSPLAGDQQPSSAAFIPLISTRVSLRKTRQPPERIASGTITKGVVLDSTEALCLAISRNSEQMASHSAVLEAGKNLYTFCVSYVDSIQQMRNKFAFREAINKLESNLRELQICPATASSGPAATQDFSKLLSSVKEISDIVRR

SMILES: O=C(CCN1CCCCC1)c1ccc(OCc2ccccc2)cc1
- pIC50 (A431 (Homo sapiens)): 4.00
- pIC50 [1]: < 4.00
- pIC50 [2]: < 4.00
- pIC50 [3]: 5.74
- pIC50 (Balb/MK): 4.59
- pIC50 [4]: < 3.30

SMILES: CCOC(=O)C1CCN(CCC(=O)c2ccc(OCc3ccccc3)cc2)CC1
- pIC50 (A431 (Homo sapiens)): < 4.00
- pIC50 [1]: < 4.00
- pIC50 [2]: < 4.00
- pIC50 [3]: 6.52
- pIC50 (Balb/MK): 4.40
- pIC50 [4]: < 3.30

SMILES: C=C(CN1CCNCC1)C(=O)c1ccc(OCc2ccccc2)cc1
- pIC50 (A431 (Homo sapiens)): < 4.00
- pIC50 [1]: < 4.00
- pIC50 [2]: < 4.00
- pIC50 [3]: 5.82
- pIC50 (Balb/MK): 6.02
- pIC50 [4]: 3.51

SMILES: C=C(CN(C)C)C(=O)c1ccc(OCc2ccccc2)cc1
- pIC50 [1]: < 4.00
- pIC50 [2]: < 4.00
- pIC50 (Balb/MK): 5.21
- pIC50 [4]: 3.67

SMILES: CN(C)CCC(=O)c1ccc(OCc2ccccc2)c(O)c1
- pIC50 (A431 (Homo sapiens)): 4.30
- pIC50 [1]: < 4.30
- pIC50 [2]: < 4.00
- pIC50 [3]: 6.44
- pIC50 (Balb/MK): 5.03
- pIC50 [4]: 3.30

SMILES: C=C(CN(C)C)C(=O)c1ccccc1
- pIC50 [1]: < 4.00
- pIC50 [2]: < 4.00
- pIC50 [3]: 5.25
- pIC50 (Mus musculus): < 4.00
- pIC50 (Balb/MK): 5.03
- pIC50 [4]: 3.30

SMILES: CN(C)CC(CNNC(N)=O)C(=O)c1ccc(OCc2ccccc2)cc1 (configuration not stated)
- pIC50 (A431 (Homo sapiens)): 4.30
- pIC50 [1]: < 4.00
- pIC50 [2]: < 4.00
- pIC50 [3]: 5.41
- pIC50 (Balb/MK): 5.70
- pIC50 [4]: < 3.30

SMILES: Cc1ccc(SCC(CN(C)C)C(=O)c2ccc(OCc3ccccc3)cc2)cc1C (configuration not stated)
- pIC50 (A431 (Homo sapiens)): 4.00
- pIC50 [1]: < 4.00
- pIC50 [2]: < 4.00
- pIC50 [3]: 5.68
- pIC50 (Balb/MK): 5.92
- pIC50 [4]: < 3.30

SMILES: O=c1c(-c2ccc(O)cc2)coc2cc(O)cc(O)c12 [GENISTEIN]
- pIC50 [1]: 4.12
- pIC50 [2]: 5.00
- pIC50 [4]: 4.82

SMILES: CN(C)CC(CSc1ccccc1)C(=O)c1ccc(OCc2ccccc2)cc1 (configuration not stated)
- pIC50 (A431 (Homo sapiens)): 4.00
- pIC50 [1]: < 4.30
- pIC50 [2]: < 4.30
- pIC50 [3]: 5.14
- pIC50 (Balb/MK): 5.80
- pIC50 [4]: < 3.30

SMILES: C=C(CN(C)C)C(=O)c1ccc(OS(=O)(=O)c2ccc(C(=O)N(C)C)cc2)cc1
- pIC50 [1]: < 4.30
- pIC50 [2]: 4.15
- pIC50 [3]: 6.15
- pIC50 (Balb/MK): 5.55
- pIC50 [4]: 3.74

SMILES: O=C(CCN1CCOCC1)c1ccc(OCc2ccccc2)cc1
- pIC50 (A431 (Homo sapiens)): < 4.00
- pIC50 [1]: < 4.00
- pIC50 [2]: < 4.00
- pIC50 [3]: 5.82
- pIC50 (Balb/MK): 4.47
- pIC50 [4]: 3.38

SMILES: C=C(CN1CCOCC1)C(=O)c1ccc(OCc2ccccc2)cc1
- pIC50 (A431 (Homo sapiens)): 4.00
- pIC50 [1]: < 4.00
- pIC50 [2]: < 4.00
- pIC50 [3]: 5.96
- pIC50 (Balb/MK): 5.74
- pIC50 [4]: 3.96

SMILES: C=C(CN(C)C)C(=O)c1ccc(OS(=O)(=O)c2ccc(C(=O)O)cc2)cc1
- pIC50 (A431 (Homo sapiens)): 4.00
- pIC50 [1]: < 4.00
- pIC50 [2]: 4.30
- pIC50 [3]: 6.64
- pIC50 (Balb/MK): < 4.30
- pIC50 [4]: < 3.30

SMILES: C=C(CN1CCCCC1)C(=O)c1ccc(OCc2ccccc2)cc1
- pIC50 (A431 (Homo sapiens)): < 4.00
- pIC50 [1]: < 4.00
- pIC50 [2]: < 4.00
- pIC50 [3]: 5.96
- pIC50 (Balb/MK): 5.46
- pIC50 [4]: 3.85

SMILES: CC(CN(C)C)C(=O)c1ccc(OS(=O)(=O)c2ccc(C(=O)O)cc2)cc1 (configuration not stated)
- pIC50 (A431 (Homo sapiens)): 4.00
- pIC50 [3]: 4.00
- pIC50 (Balb/MK): < 4.30

SMILES: CN(C)CC(CSCCN)C(=O)c1ccc(OCc2ccccc2)cc1 (configuration not stated)
- pIC50 (A431 (Homo sapiens)): 4.60
- pIC50 [1]: < 4.00
- pIC50 [2]: < 4.30
- pIC50 [3]: 5.06
- pIC50 (Balb/MK): 5.39
- pIC50 [4]: < 4.00

SMILES: CN(C)CCC(=O)c1ccc(OCc2ccccc2)cc1
- pIC50 (A431 (Homo sapiens)): < 4.00
- pIC50 [1]: < 4.00
- pIC50 [2]: < 4.00
- pIC50 [3]: 5.82
- pIC50 (Balb/MK): 4.34
- pIC50 [4]: < 4.00

SMILES: CN(C)CCCC(=O)c1ccc(OCc2ccccc2)cc1
- pIC50 (A431 (Homo sapiens)): < 4.00
- pIC50 [2]: < 4.00
- pIC50 [3]: < 4.00
- pIC50 (Balb/MK): < 4.30

SMILES: COC(=O)c1ccccc1SCC(CN(C)C)C(=O)c1ccc(OCc2ccccc2)cc1 (configuration not stated)
- pIC50 (A431 (Homo sapiens)): 4.60
- pIC50 [1]: < 4.00
- pIC50 [2]: < 4.00
- pIC50 [3]: 5.06
- pIC50 (Balb/MK): 5.91
- pIC50 [4]: < 3.30

SMILES: C=C(CN(C)C)C(=O)c1ccc(OCc2ccccc2)c(O)c1
- pIC50 (A431 (Homo sapiens)): < 4.00
- pIC50 [1]: 4.30
- pIC50 [2]: < 4.30
- pIC50 [3]: 6.17
- pIC50 (Balb/MK): 5.48
- pIC50 [4]: 4.07

SMILES: C=C(CN(C)C)C(=O)c1ccc(OS(=O)(=O)c2ccc(C(=O)O)c(O)c2)cc1
- pIC50 (Balb/MK): < 4.30
- pIC50 [4]: 3.85

From ChEMBL document CHEMBL1128740, “[(Alkylamino)methyl]acrylophenones: potent and selective inhibitors of the epidermal growth factor receptor protein tyrosine kinase” (J Med Chem, 1995)
